Where two headings read alike, the source gives them in different places.
What was measured:
B. tabaci CYP6CM1 = assay: Metabolism of insecticides by recombinant CYP6CM1 microsomes; type: in vitro ADME, Bemisia tabaci; details: 20 µM insecticide; 4 h at 30 °C; NADPH-regenerating system; UPLC-MS
Summary of the method: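 B. tabaci CYP6CM1 and Drosophila NADPH CPR were baculovirus-expressed in Sf9 cells and run as microsomes (0.2 mg mL−1 total protein) in 0.1 M K-phosphate. Regenerating system: 1.3 mM NADP+, 3.3 mM glucose-6-phosphate, 3.3 mM MgCl2, 0.4 U mL−1 G6PDH. Insecticide 20 µM, 30 °C, 4 h, triplicates, no-NADPH control. Quenched with acetonitrile (50% final), centrifuged, parent loss measured by UPLC–MS/MS in positive ion mode.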

Fish acute toxicity = details: rainbow trout, in vivo
Honey bee [1] = assay: Honey bee acute oral toxicity; type: in vivo; details: technical flupyradifurone
[2] = tested on: tomato plants (Solanum lycopersicum L.); assay: Plant uptake and translocation by phosphor imaging; details: [14C]-labelled, SL200; tomato plants harvested 1 day after soil drench
Summary of the method: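 Test compound was [pyridinylmethyl-14C]-labelled in SL200 and drenched at 24 mg AI plant−1 onto 21-day-old tomato in 5 L pots of sandy loam at 80–90% water-holding capacity. Plants were kept at 21/16 °C day/night with 14 h light and 60–70% RH. Shoots were cut at the soil surface, pressed, dried 24 h at 50 °C and exposed 6 days to phosphor imaging plates.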

Eye irritation = details: technical flupyradifurone
[3] = tested on: endogenously expressed insect nAChRs; assay: Whole-cell voltage clamp electrophysiology on isolated neurons; type: cell-based, Spodoptera frugiperda; details: for relative agonist efficacy: relative to the amplitude elicited by 1 mM of acetylcholine, holding potential −70 mV
[4] = Reproductive and developmental toxicity; details: technical flupyradifurone
Bumblebee = Bumblebee acute contact toxicity; type: in vivo; details: technical flupyradifurone
Honey bee [5] = assay: Honey bee acute contact toxicity; type: in vivo; details: technical flupyradifurone
Earthworm (Eisenia) = assay: Earthworm 14 day toxicity; type: in vivo
rat [6] = assay: Acute inhalation toxicity; type: in vivo; details: technical flupyradifurone
[7] = tested on: lettuce aphids (Nasonovia ribisnigri); assay: Field trials against lettuce aphids; type: in vivo; details: seven lettuce field trials, foliar spray, rate g ha^−1: flupyradifurone 125, pymetrozine 200, thiacloprid 96, spirotetramat 75; for Efficacy (%) 6–10 DAA: 6–10 days after application; for Efficacy (%) 13–15 DAA: 13–15 days after application
Summary of the method: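 Seven lettuce field trials in the EU maritime zone, each including commercial formulated standard insecticides for comparison. Treatments were replicated 3–4 times per trial, with aphid infestations above economic threshold levels. Efficacy was assessed at various intervals after spraying by scoring surviving aphids.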

Bemisia tabaci = assay: Whitefly adult leaf-dip bioassay; type: in vivo; details: for mortality at 16 µg/mL: Bemisia tabaci
Summary of the method: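 Adult B. tabaci, including neonicotinoid-resistant biotype B (Unai, Brazil, 2009). Cotton leaf discs (3.5 cm) were dipped 5 s in solutions made up in 0.02% Triton X-100, with diluent alone for controls. Discs were air-dried and laid on 12 g L−1 agar under ventilated lids. Three replicates per concentration, 20–30 females each, held at 22–24 °C; adult mortality scored after 72 h.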

Honey bee [8] = assay: Honey bee foliage residue test; type: in vivo; details: at 205 g ha^−1
Aquatic plant toxicity = details: algae, in vivo
Mutagenicity = details: technical flupyradifurone
Myzus persicae = assay: Speed of action: suppression of aphid honeydew excretion on oilseed rape; type: in vivo; details: SL200, 75 g AI ha^−1 foliar on oilseed rape
Summary of the method: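 Susceptible M. persicae (strain NS): 100 aphids per plant on the abaxial leaf side of […] oilseed rape (six leaves). Sprayed 50 cm above the canopy with a track sprayer at 75 g AI ha−1 SL200 in 300 L ha−1 water; water controls; two replicates; 22 °C, 60–70% RH. Filter papers under the leaves were changed every 30 min up to 240 min and stained with ninhydrin; honeydew spot area was expressed as suppression relative to preapplication.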

Honey bee [9] = assay: Honey bee long-term field studies in oilseed rape; type: in vivo; details: 205 g AI ha^−1 in oilseed rape, full bloom and bees actively foraging
Skin irritation = details: technical flupyradifurone
rat [10] = assay: Acute dermal toxicity; type: in vivo; details: technical flupyradifurone
[11] = Aquatic invertebrate acute toxicity; details: Daphnia, in vivo
Carcinogenicity = details: technical flupyradifurone

In the case of `O=C1C=C(N(Cc2ccc(Cl)nc2)CC(F)F)CO1` [Flupyradifurone, 4-{[(6-Chloropyridine-3-yl)methyl] (2,2-difluoroethyl)amino}furan-2 (5H)-one], the “degradation of parent compound by CYP6CM1 microsomes” value (“degradation of parent compound” below) (B. tabaci CYP6CM1) was “not depleted at all”, the LC50 (Fish acute toxicity) was > 74.2 µg/mL and the “Honey bee acute oral LD50” value (Honey bee [1]) was 1200 ng bee^−1. The “root uptake and distribution after drench application” value [2] was “fast root uptake”, the Eye irritation (Eye irritation) was “Non-irritant” and the “type of action on nAChRs” value ([3]; isolated S. frugiperda neurons) was “partial agonist”. For the same compound, the relative agonist efficacy [3] was 0.56, the “Reproductive and developmental toxicity” value [4] was “No concern” and the “Bumblebee acute contact LD50” value (Bumblebee) was >100 µg bee^−1. The “Honey bee acute contact LD50” value (Honey bee [5]) was >100 µg bee^−1, the “Earthworm (Eisenia) 14 day LC50” value (Earthworm (Eisenia)) was 193 mg kg^−1 dry weight soil and the “Acute inhalation toxicity, rat LC50” value (rat [6]) was >4671 mg m^−3. The “Efficacy (%) 6–10 DAA” value [7] was 96%, the “Efficacy (%) 13–15 DAA” value [7] was 83% and the mortality at 16 µg/mL (Bemisia tabaci; read-out: adult mortality) was 50%. The mortality at 16 µg/mL (Bemisia tabaci; read-out: nymph mortality) was 100%, the “Honey bee foliage residue” value (Honey bee [8]) was “No effects at 205 g ha^−1” and the EC50 (Aquatic plant toxicity) was > 80 µg/mL. The Mutagenicity (Mutagenicity) was “Not a mutagen”, the “time to feeding (honeydew excretion) stop after spray application” value (Myzus persicae; aphids on abaxial leaf side) was ≤ 2 h and the “aphid mortality two days after application” value (Myzus persicae; data not shown) was “all aphids were dead”. For the same compound, the “Honey bee long-term field studies” value (Honey bee [9]) was “No adverse effects”, the Skin irritation (Skin irritation) was “Non-irritant” and the “Acute dermal toxicity, rat LD50” value (rat [10]) was >2000 mg kg^−1 body weight. For the same compound, the EC50 [11] was > 77.6 µg/mL and the Carcinogenicity (Carcinogenicity) was “Not a carcinogen”.
With `O=[N+]([O-])NC1=NCCN1Cc1ccc(Cl)nc1` [Imidacloprid, imidacloprid, reference compound] the “degradation of parent compound” value (B. tabaci CYP6CM1) was 23 ± 1%, the relative agonist efficacy [3] was 0.15 and the “response of adult females” value (Bemisia tabaci; B. tabaci B-type strain (Unai, Brazil), concentrations of 1000 mg L^−1) was “do not respond at all”.
In the case of `CC(c1ccc(C(F)(F)F)nc1)S(C)(=O)=NC#N` (centres unmarked) [sulfoxaflor], the “degradation of parent compound” value (B. tabaci CYP6CM1) was “not depleted at all”.
With `CCOC(=O)OC1=C(c2cc(C)ccc2C)C(=O)N[C@]12CC[C@@H](OC)CC2` [Spirotetramat, spirotetramat] the “degradation of parent compound” value (B. tabaci CYP6CM1) was “not depleted at all”, the “Efficacy (%) 6–10 DAA” value [7] was 90% and the “Efficacy (%) 13–15 DAA” value [7] was 98%.
In the case of `CC1=NNC(=O)N(/N=C/c2cccnc2)C1` [Pymetrozine, pymetrozine], the “degradation of parent compound” value (B. tabaci CYP6CM1) was 70 ± 6%, the “Efficacy (%) 6–10 DAA” value [7] was 79% and the “Efficacy (%) 13–15 DAA” value [7] was 57%.
For `N#C/N=C1\SCCN1Cc1ccc(Cl)nc1` [Thiacloprid, thiacloprid], the “Efficacy (%) 6–10 DAA” value [7] was 88% and the “Efficacy (%) 13–15 DAA” value [7] was 72%.

Source: PMC4657471 (Pest Management Science, 2014)
